Experimental data pooled from the literature.
Target: Serine/threonine-protein kinase PAK 3 (PAK3, Homo sapiens, UniProt O75914)

FC(F)(F)Oc1cccc(-c2cnc3ccc(-c4ccncc4)nn23)c1  remaining binding (cell-free assay; competition with immobilised ligand; 5 µM): 100%
COc1ccnn2ncc(-c3ccnc(N(C)C)n3)c12  remaining binding (binding; 1 µM): 100%
O=C(c1ccc(Nc2ncc(Cl)c(-c3cc4ccccc4s3)n2)cc1)N1CCC(N2CCCC2)CC1  remaining binding (binding; competition with immobilised ligand; 1 µM): 8.4%
CCN1CCN(Cc2ccc(C(=O)Nc3ccc(C)c(Oc4ccc5c(c4)CC(=O)N5)c3)cc2C(F)(F)F)CC1  remaining binding (binding; competition with immobilised ligand; 1 µM): 98%
CNC(=O)[C@@H]1CC[C@@H](n2c(-c3ccc4cnccc4c3)nc3ccc(C(=O)NCc4cccc(C(N)=O)c4)cc32)C1  remaining binding (binding; competition with immobilised ligand; 1 µM): 95%
O=C(Nc1ccc(Oc2ccc(F)cc2)cc1)N1CCc2ncccc2[C@H]1c1ccc(F)cc1  remaining binding (cell-free assay; competition with immobilised ligand; 1 µM): 100%
c1cncc(-c2cccc(Nc3nccc(NC4CCCCC4)n3)c2)c1  remaining binding (binding; competition with immobilised ligand; 10 µM): 38%
CC(=O)Nc1c(C(C)=O)c(=O)n(C)c2nc(-c3ccc(Cl)cc3Cl)c(-c3ccc(Cl)cc3)cc12  remaining binding (cell-free assay; competition with immobilised ligand; 1 µM): 100%
C[C@@H]1CCN(c2nccc(-c3cnn4ncccc34)n2)C1  remaining binding (binding; 1 µM): 85%
O=C(Nc1c[nH]nc1C(=O)NC1CCNCC1)c1cc(F)cc(F)c1  remaining binding (binding; competition with immobilised ligand; 1 µM): 98%
c1cnn2ncc(-c3ccnc(N4CCC45COC5)n3)c2c1  remaining binding (binding; 1 µM): 88%
O=C(c1ccc(Nc2nccc(-c3cc4ccccc4s3)n2)cc1)N1CCC(N2CCCC2)CC1  remaining binding (binding; competition with immobilised ligand; 1 µM): 39%
CN(c1nccc(-c2cnn3ncccc23)n1)C1CC1  remaining binding (binding; 1 µM): 100%
CN([C@@H]1CCc2c(CC(=O)O)c3ccccc3n2C1)S(=O)(=O)c1ccc(F)cc1  remaining binding (cell-free assay; competition with immobilised ligand; 1 µM): 98%
CC1CCCN1c1nccc(-c2cnn3ncccc23)n1 (stereo not drawn)  remaining binding (binding; 1 µM): 100%
CSc1cccnc1N1CCN(Cc2nc3ccccc3[nH]2)CC1  remaining binding (cell-free assay; competition with immobilised ligand; 1 µM): 87%
COc1cnc(Nc2cccc(S(N)(=O)=O)c2)nc1N1CCN(c2ccccc2)CC1  remaining binding (binding; competition with immobilised ligand; 1 µM): 100%
COc1ccc2c(c1)O[C@H](c1ccc(OC)c(OC)c1)C[C@@H]2NC(=O)C1(c2ccc3c(c2)OC(F)(F)O3)CC1  remaining binding (cell-free assay; competition with immobilised ligand; 1 µM): 100%
CN(C)c1nccc(-c2cnn3ncccc23)n1  remaining binding (binding; 1 µM): 100%
CC(=O)c1c(NS(C)(=O)=O)c2cc(-c3ccc(Cl)cc3)c(-c3ccc(Cl)cc3Cl)nc2n(C)c1=O  remaining binding (cell-free assay; competition with immobilised ligand; 1 µM): 100%
O=C(c1ccc(Nc2ncc(Cl)c(-c3ccc(Cl)s3)n2)cc1)N1CCC(N2CCCC2)CC1  remaining binding (binding; competition with immobilised ligand; 1 µM): 38%
